The test system of assay [1] is Mus musculus. Put plainly: Anticonvulsant activity in NMRI mouse assessed as pentylenetetrazole-induced clonic seizure threshold at 5 mg/kg, ip administered 60 mins before pentylenetetrazole challenge. It counts as functional. The conditions noted are these: route intraperitoneal. In a few lines:
(§1)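 Male NMRI mice (24-30 g), at least eight per group, each used once. Compounds dispersed in 0.5% CMC and given i.p. in 10 ml/kg, 60 min before PTZ. PTZ (0.5% in saline) infused i.v. into the tail vein at 0.5 ml/min in unrestrained animals until forelimb clonus then full body clonus. Threshold = minimal PTZ dose (mg/kg) for clonic seizure, expressed as % and compared with CMC group; mean ± SEM.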

For assay [2], the system named is Mus musculus. Put plainly: Anticonvulsant activity in NMRI mouse assessed as pentylenetetrazole-induced clonic seizure threshold at 10 mg/kg, ip administered 60 mins before pentylenetetrazole challenge. It counts as functional. The conditions noted are these: route intraperitoneal. In a few lines:
as §1

Assay [3] in a line: Displacement of [3H]flumazenil from GABAA/BZD receptor in Sprague-Dawley rat cortical membrane after 35 mins by competition binding assay. An outline of the steps: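 Cortex from male Sprague-Dawley rats (300-350 g), homogenized in Tris-HCl, washed, and preincubated 30 min at 37°C; membranes stored at -20°C and used within 1-15 days. 100 µg membrane protein incubated with 8.6×10^-5 nmole [3H]-flumazenil plus increasing test ligand in 50 mM Tris-HCl pH 7.4 (0.5 mL), 30°C, 35 min. Stopped by centrifugation. Excess diazepam defined nonspecific binding. Triplicates; IC50 = 50% inhibition of specific binding.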
Background: Loss of bound radioactivity is the signal in a displacement assay; it reports binding, not function.

For assay [4], the system named is Mus musculus. Put plainly: Anticonvulsant activity in NMRI mouse assessed as pentylenetetrazole-induced clonic seizure threshold at 20 mg/kg, ip administered 60 mins before pentylenetetrazole challenge. It counts as functional. The conditions noted are these: route intraperitoneal. In a few lines:
as §1

The source of these data is ChEMBL document CHEMBL3120050, “Synthesis, receptor affinity and effect on pentylenetetrazole-induced seizure threshold of novel benzodiazepine analogues: 3-Substituted 5-(2-phenoxybenzyl)-4H-1,2,4-triazoles and 2-amino-5-(phenoxybenzyl)-1,3,4-oxadiazoles” (Bioorg Med Chem, 2014).

Broadly, the IC50 is the midpoint of a concentration-inhibition curve. Read a high IC50 as weaker potency in that assay. What is called Kd is the equilibrium constant for the complex coming apart. Higher therefore signals lower affinity.

`Clc1ccc(Cc2nnc(SCc3ccccc3)[nH]2)c(Oc2ccccc2Cl)c1`: the Activity came out at 112.52% in assay [1], 122.18% in assay [2] and 128.77% in assay [4]. The same compound had an IC50 in assay [3] of 2.23 nM. The compound also returned a Kd in assay [3] of 1.36 nM.
Taken in the same sequence, the figures for `CSc1nnc(Cc2ccc(Cl)cc2Oc2ccccc2F)[nH]1` were 110.43%, 121.41%, 135.53%, 3.78 nM and 2.32 nM.
For `CCSc1nnc(Cc2ccc(Cl)cc2Oc2ccccc2F)[nH]1`, the Activity in assay [1] is listed as 125.52%; in assay [2] it was 144.44%; in assay [4], 141.4%. For the same compound, in assay [3], the IC50 is 1.32 nM. Also, binding in assay [3] was characterised by a dissociation constant (Kd) of 0.8 nM.
In the same order, the values of `CCCSc1nnc(Cc2ccc(Cl)cc2Oc2ccccc2F)[nH]1` are 119.45%, 127.32%, 133.41%, 1.97 nM and 1.21 nM.
In the same order, the values of `Fc1ccccc1Oc1cc(Cl)ccc1Cc1nnc(SCc2ccccc2)[nH]1` are 165.66%, 168.6%, 178.53%, 0.892 nM and 0.544 nM.
Taken in the same sequence, the figures for `Nc1nnc(Cc2ccccc2Oc2ccccc2)o1` were 131.63%, 142.52%, 174.36%, 1.9 nM and 1.17 nM.
For the compound `Nc1nnc(Cc2ccc(Cl)cc2Oc2ccccc2Cl)o1`, the Activity came out at 125.22% in assay [1], 132.44% in assay [2] and 170.25% in assay [4]. Also, in assay [3], the IC50 came out at 1.75 nM. The compound also displayed a Kd in assay [3] of 1.1 nM.
Taken in the same sequence, the figures for `Nc1nnc(Cc2ccc(Cl)cc2Oc2ccccc2F)o1` were 111.61%, 128.95%, 154.23%, 1.89 nM and 1.16 nM.
For `CCOc1nnc(Cc2ccccc2Oc2ccccc2)[nH]1`, the Activity in assay [1] amounted to 122.56%; in assay [2], 125.79%; in assay [4] it was 143.52%. In assay [3], this compound gave an IC50 of 3.49 nM. Moreover, binding in assay [3] was put at a Kd of 2.14 nM.
On to `CCOc1nnc(Cc2ccc(Cl)cc2Oc2ccccc2Cl)[nH]1`, for which the Activity in assay [1] is 120.06%; in assay [2] it was 122.29%; in assay [4], 134.63%. The compound further registered an IC50 in assay [3] of 2.13 nM. Besides, in assay [3], binding was put at a Kd of 1.3 nM.
Regarding `CCOc1nnc(Cc2ccc(Cl)cc2Oc2ccccc2F)[nH]1`, the Activity is 110.82% in assay [1], 115.67% in assay [2] and 138.25% in assay [4]. Further, in assay [3], the half-maximal inhibitory concentration (IC50) is 2.07 nM. In assay [3], the Kd was 1.26 nM.
Taken in the same sequence, the figures for `S=c1[nH]nc(Cc2ccccc2Oc2ccccc2)[nH]1` were 126.2%, 141.88%, 160.47%, 3.1 nM and 1.9 nM.
Consider `S=c1[nH]nc(Cc2ccc(Cl)cc2Oc2ccccc2Cl)[nH]1`, for which the Activity is recorded as 124.08% in assay [1], 138.87% in assay [2] and 158.77% in assay [4]. Besides, the IC50 in assay [3] amounted to 1.78 nM. Also, binding in assay [3] was characterised by a dissociation constant (Kd) of 1.09 nM.
In assay [3], `Fc1ccccc1Oc1cc(Cl)ccc1Cc1n[nH]c(=S)[nH]1` came in with an IC50 of 1.36 nM and a Kd of 0.836 nM.
On to `CSc1nnc(Cc2ccccc2Oc2ccccc2)[nH]1`, for which the figures for the Activity in assay [1], in assay [2] and in assay [4] were 120.26%, 132.83% and 147.06%, respectively. The compound also came in with an IC50 in assay [3] of 1.38 nM. Further, the Kd in assay [3] amounted to 0.84 nM.
Regarding `CCSc1nnc(Cc2ccccc2Oc2ccccc2)[nH]1`, the Activity was 132.47% in assay [1], 141.9% in assay [2] and 168.55% in assay [4].
With `CCCSc1nnc(Cc2ccccc2Oc2ccccc2)[nH]1`, the Activity worked out at 127.77% in assay [1], 139.38% in assay [2] and 157.5% in assay [4]. In assay [3], this compound registered an IC50 of 1.24 nM. The compound also showed a Kd in assay [3] of 0.75 nM.
In the same order, the values of `c1ccc(CSc2nnc(Cc3ccccc3Oc3ccccc3)[nH]2)cc1` are 129.27%, 139.21%, 143.4%, 2.07 nM and 1.27 nM.
Consider `CSc1nnc(Cc2ccc(Cl)cc2Oc2ccccc2Cl)[nH]1`, for which the Activity was found to be 125.02% in assay [1], 131.61% in assay [2] and 169.89% in assay [4]. In assay [3], the IC50 amounted to 2.52 nM. This compound came in with a Kd in assay [3] of 1.54 nM.
Taken in the same sequence, the figures for `CCSc1nnc(Cc2ccc(Cl)cc2Oc2ccccc2Cl)[nH]1` were 133.58%, 139.99%, 173.98%, 1.63 nM and 1 nM.
Taken in the same sequence, the figures for `CCCSc1nnc(Cc2ccc(Cl)cc2Oc2ccccc2Cl)[nH]1` were 117.68%, 125.29%, 134.09%, 1.35 nM and 0.82 nM.
For `CN1C(=O)CN=C(c2ccccc2)c2cc(Cl)ccc21` [DIAZEPAM], in assay [3], the IC50 was 2.86 nM and the Kd came to 1.75 nM.
